What was measured:
Gli-2 = experiment: Quantitative real-time PCR, Gli-2 mRNA; assay type: cell-based, mouse; settings: NIH3T3-12Gli cells, presence or absence of Shh-N, 24 h
In short: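 NIH3T3-12Gli cells are kept in either HEK293 control medium or Shh-N conditioned medium and treated in triplicate with test compound or DMSO control. RNA is extracted with Trizol, cDNA is made with a PrimeScript kit, and SYBR Green qPCR is run with mouse Gli-2 primers. Values are normalised to GAPDH and relative expression is derived by the 2(-ΔΔCt) method.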

Smo-WT = Smo-WT (Homo sapiens, UniProt Q99835); experiment: Smo ciliary translocation assay, NIH3T3 cells expressing Smo-WT-EYFP; assay type: cell-based; settings: Shh-N 20%, SAG 100 nmol/L
Chain of Smo-WT (Q99835 28-787): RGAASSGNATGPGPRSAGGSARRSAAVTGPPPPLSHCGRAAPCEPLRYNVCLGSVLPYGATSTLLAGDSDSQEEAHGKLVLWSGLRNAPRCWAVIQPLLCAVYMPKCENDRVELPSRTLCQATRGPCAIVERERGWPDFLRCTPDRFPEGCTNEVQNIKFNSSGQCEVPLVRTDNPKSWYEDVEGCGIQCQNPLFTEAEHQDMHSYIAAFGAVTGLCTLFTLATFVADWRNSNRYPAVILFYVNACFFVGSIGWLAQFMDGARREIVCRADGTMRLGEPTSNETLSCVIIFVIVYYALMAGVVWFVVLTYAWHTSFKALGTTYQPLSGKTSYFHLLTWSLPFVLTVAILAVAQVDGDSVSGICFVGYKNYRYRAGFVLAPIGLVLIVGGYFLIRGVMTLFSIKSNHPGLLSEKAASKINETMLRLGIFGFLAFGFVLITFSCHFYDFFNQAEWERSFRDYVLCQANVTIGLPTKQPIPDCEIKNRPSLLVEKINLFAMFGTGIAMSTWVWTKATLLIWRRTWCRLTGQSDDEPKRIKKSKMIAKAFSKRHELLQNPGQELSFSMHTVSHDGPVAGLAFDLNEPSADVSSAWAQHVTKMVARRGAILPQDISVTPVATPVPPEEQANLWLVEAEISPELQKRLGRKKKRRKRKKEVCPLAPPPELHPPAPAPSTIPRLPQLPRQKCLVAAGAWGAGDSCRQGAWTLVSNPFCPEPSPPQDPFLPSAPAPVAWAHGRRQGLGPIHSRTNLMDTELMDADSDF
In short: (§1)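 NIH3T3 cells were transfected with pEYFP-Smo (WT or M2), selected in 500 μg/mL G418, and monoclonal clones were picked. Clones were treated with 0.1% DMSO, 20% Shh-N conditioned medium and/or 100 nmol/L SAG, with or without test compound. Smo-EYFP was imaged directly, cilia by acetylated α-tubulin immunofluorescence, nuclei by DAPI. At least two clones were used.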

NIH3T3-12Gli cells = experiment: Immunofluorescence of acetylated and detyrosinated tubulin of primary cilia; assay type: cell-based; settings: Fig. S1
In short: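 Reporter NIH3T3 clone (NIH3T3-12Gli, stably carrying a Gli-responsive luciferase reporter) was exposed to test compounds or conditions. Primary cilia were co-immunostained with anti-detyrosinated (glu) tubulin and anti-acetylated α-tubulin antibodies, and nuclei were stained with DAPI. Cilia were imaged by fluorescence microscopy.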

NIH3T3 cells = experiment: Immunoblotting of acetylated α-tubulin and total histones; assay type: cell-based; settings: 6 h treatment
Gli-1 = experiment: Quantitative real-time PCR, Gli-1 mRNA; assay type: cell-based, mouse; settings: NIH3T3-12Gli cells, 24 h; for Gli-1 transcription induced by Shh-N: presence of Shh-N
In short: (§2)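 Total RNA is extracted with Trizol and quantified. cDNA is made with a PrimeScript reverse-transcription kit, then SYBR Green real-time PCR is run with mouse-specific primers and GAPDH as the reference gene. Relative expression is calculated by the 2(-ΔΔCt) method, with ΔCt = Ct of the target gene minus Ct of GAPDH.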

Ptch-1 = experiment: Quantitative real-time PCR, Ptch-1 mRNA; assay type: cell-based, mouse; settings: NIH3T3-12Gli cell line, data not shown
In short: as §2

Hh signaling = experiment: Gli luciferase reporter assay in NIH3T3-12Gli cells; assay type: cell-based; settings: for IC50: 36 h, read-out: IC50, Hh signaling induced by Shh-N conditioned medium (luciferase reporter)
[1] = test system: Hh signaling mediated by Smo-M2; experiment: Luciferase reporter assay in NIH3T3-12Gli cells expressing Smo-M2-EYFP; assay type: cell-based, human
Smo-M2 = Smo-M2 (Homo sapiens, UniProt Q99835, W535L); experiment: Smo ciliary translocation assay, NIH3T3 cells expressing Smo-M2-EYFP; assay type: cell-based; settings: Shh-N 20%, SAG 100 nmol/L
Chain of Smo-M2 (Q99835 28-787 W535L): as the sequence (Q99835 28-787) above, with W508L counted along it
In short: as §1

[2] = test system: Hh signaling mediated by Smo-DH; experiment: Luciferase reporter assay in NIH3T3-12Gli cells expressing Smo-DH-EYFP; assay type: cell-based, human; settings: in the absence or presence of Shh-N
[3] = test system: Hh signaling mediated by Smo-WT; experiment: Luciferase reporter assay in NIH3T3-12Gli cells expressing Smo-WT-EYFP; assay type: cell-based, human
Smo-DH = Smo-DH (Homo sapiens, UniProt Q99835, D473H); experiment: BODIPY-cyclopamine binding competition, HEK293T cells expressing Smo-DH
Chain of Smo-DH (Q99835 28-787 D473H): as the sequence (Q99835 28-787) above, with D446H counted along it

| Suppression of Smo localization to primary cilium induced by Shh-N and SAG (Smo-WT) | IC50 (Hh signaling) | Effect on accumulation of Smo-M2 in cilia induced by Hh pathway stimulators (Smo-M2) | Inhibition of association of BODIPY-cyclopamine with Smo-DH / binding to Smo-DH (Smo-DH) | Compound | Gli-2 transcription (Gli-2) | Acetylation and detyrosination of primary cilia (NIH3T3-12Gli cells) | Acetylation of total histones and α-tubulin (NIH3T3 cells) | Gli-1 transcription, Hh pathway in off-state (Gli-1; absence of Shh-N) | Gli-1 transcription induced by Shh-N (Gli-1) | Expression of Ptch-1 induced by Shh-N (Ptch-1) | Block of reporter activity at 3 μmol/L (Hh signaling; 3 μmol/L) | Inhibition of Hh signaling mediated by Smo-M2 ([1]; in the absence of Shh-N) | Concentration that fully blocked Hh pathway, Smo-M2 ([1]; in the presence of Shh-N) | Inhibition of reporter activity in Smo-DH-transfected cells [2] | Concentration that almost maximally blocked reporter activity ([3]; NIH3T3-12Gli cells expressing Smo-WT) | Inhibition of reporter activity of cells expressing Smo-WT-EYFP ([3]; in the absence of Shh-N) |
| --- | --- | --- | --- | --- | --- | --- | --- | --- | --- | --- | --- | --- | --- | --- | --- | --- |
| but not vorinostat | 670 nM |  |  | O=C(CCCCCCC(=O)Nc1ccccc1)NO [vorinostat] | significantly and dose-dependently suppressed | downregulated the acetylation but not the detyrosination | effectively and dose dependently increased | significantly increased | potently inhibited | effectively suppressed | almost completely blocked |  |  |  |  |  |
| effectively suppressed | 19.7 nM | did not inhibit | inability to bind Smo-DH | CS(=O)(=O)c1ccc(C(=O)Nc2ccc(Cl)c(-c3ccccn3)c2)c(Cl)c1 [vismodegib] |  |  |  |  | potently inhibited | effectively suppressed |  | significantly inhibited | > 10 µmol/L | no inhibition | 1 µmol/L | slightly but dose-dependently inhibited |

From PMC4186412 (Pharmacology Research & Perspectives, 2014)
